High-throughput results as filed in PubChem BioAssay.
Rows were chosen to be rich in hits. Some 1.5% of all compounds tested hit in one or more screens of this group.
CHT inh: human CHT choline transport inhibition | Q9GZV3 | CHT-expressing cells, membrane potential dye, choline response; stronger effect = lower value | B-score at 10 µM | hit rate 0.86% among 310,000 | AID 488975;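 active = B-score over 3 SD under the library average, and starting fluorescence ratio not unusually high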;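 note: choline stimulus applied at its EC90 after an EC20 pre-addition; B-score computed on integrated fluorescence ratio after choline addition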
T cell HTS: modulates CD8 T cell binding to vesicles | hit rate 0.068% among 330,000 | response (vesicle binding), % at 7 µM | 2C CD8+ T cell-vesicle binding, flow cytometry; stronger effect = lower value | AID 2052;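 active = response, share of CD8 T cells binding vesicles, and their 90th percentile fluorescence all below set limits, cut at about 80% in these data, passing the limit was not always enough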;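 note: values below 100% mean blocked vesicle binding to the CD8+ T cells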
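System: murine 2C transgenic CD8+ T lymphocytes; also added: QL9-loaded Drosophila micro-vesicles; times: binding 1.5 h at 37 °C; measured by: flow cytometry, PE anti-B7-1 (FL2) versus Alexa647 anti-CD8 (FL8), PFA-fixed; control set: Peptide-free naked vesicles (low) and QL9 vesicles with 0.7% DMSO vehicle (high)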
VLA-4 inh: inhibition in a human VLA-4 binding assay; P13612; VLA-4 expressing cells, ligand binding flow cytometry; inhibition, % (about 7 µM as worked out from the volumes in the protocol); hit rate 0.2% among 330,000; in the data active = inhibition above about 50%
Target sequence (P13612 whole entry, looked up): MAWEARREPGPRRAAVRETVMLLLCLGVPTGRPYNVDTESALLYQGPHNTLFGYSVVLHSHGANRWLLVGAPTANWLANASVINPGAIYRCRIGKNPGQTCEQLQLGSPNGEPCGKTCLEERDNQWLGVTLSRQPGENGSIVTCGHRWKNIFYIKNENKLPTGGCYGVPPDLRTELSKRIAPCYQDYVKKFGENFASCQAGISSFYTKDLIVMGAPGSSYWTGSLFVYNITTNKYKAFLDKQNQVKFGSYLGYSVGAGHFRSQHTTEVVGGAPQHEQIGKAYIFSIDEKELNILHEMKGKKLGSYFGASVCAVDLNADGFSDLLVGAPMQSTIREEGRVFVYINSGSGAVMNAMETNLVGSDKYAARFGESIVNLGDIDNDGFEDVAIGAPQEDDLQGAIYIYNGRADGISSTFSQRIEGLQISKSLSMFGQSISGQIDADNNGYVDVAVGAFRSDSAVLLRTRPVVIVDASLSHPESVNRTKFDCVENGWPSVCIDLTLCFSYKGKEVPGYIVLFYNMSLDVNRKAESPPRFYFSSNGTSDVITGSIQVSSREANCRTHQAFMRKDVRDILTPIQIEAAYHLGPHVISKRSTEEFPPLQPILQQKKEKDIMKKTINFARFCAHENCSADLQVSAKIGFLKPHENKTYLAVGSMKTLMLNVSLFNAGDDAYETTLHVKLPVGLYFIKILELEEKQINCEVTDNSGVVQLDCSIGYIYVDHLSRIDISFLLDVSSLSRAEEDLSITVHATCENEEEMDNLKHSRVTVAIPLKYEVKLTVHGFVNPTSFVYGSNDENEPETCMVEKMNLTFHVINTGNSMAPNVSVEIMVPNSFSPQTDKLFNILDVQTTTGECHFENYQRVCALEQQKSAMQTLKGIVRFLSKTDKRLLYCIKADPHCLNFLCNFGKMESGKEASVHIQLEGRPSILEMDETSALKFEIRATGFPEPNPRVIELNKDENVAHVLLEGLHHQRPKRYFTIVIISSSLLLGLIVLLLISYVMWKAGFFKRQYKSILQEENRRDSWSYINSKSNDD
CHT PAM: allosterically activates the human high affinity choline transporter. AID 488977. Q9GZV3. B-score at 10 µM. CHT-expressing cells, membrane potential dye, choline EC20; stronger effect = higher value; LV-AA mutant CHT in HEK293 cells. hit rate 0.49% among 310,000;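 active = initial fluorescence not abnormally high and integrated response B-score, plate-corrected, over 3 SD above library mean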
CHT act confirm: confirmation of human choline transporter (CHT) activators; shares compounds with CHT PAM; CHT-expressing cells, membrane potential dye fluorescence (FDSS); % of choline EC20–EC90 response window; HEK293 expressing CHT LV-AA mutant; choline added at its EC20; activation, % at 10 µM; hit rate 91% among 2,500;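 active = primary screen active, with duplicate mean activation above negative control mean plus 3 SD, cut at about 11% in these data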
HEK293 MP dye: activity in parental HEK293 cells lacking CHT; shares compounds with CHT PAM; membrane potential dye fluorescence (FDSS); measured after EC20 choline addition; ratio readout change at 10 µM, hits read low; hit rate 62% among 2,500; AID 623908;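 active = duplicate-averaged ratio beyond 3 SD from buffer wells, up or down, though filed actives are nearly all decreases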
Active calls of the source: *; i = inactive; nt = not tested or not shown.

SMILES	CHT inh	T cell HTS	VLA-4 inh	CHT PAM	CHT act confirm	HEK293 MP dye
CCN(Cc1ccccc1)CC(O)COC(c1ccc(OC)cc1)c1ccc(OC)cc1 (centres undefined)	i	176	-7	i	15*	i
CCCCNC(=NCc1cccc(C(F)(F)F)c1)Nc1ccccc1	i	213	8	12*	18*	i
NC(N)=NC(=O)c1nc(Cl)c(N2CCCCCC2)nc1N	i	143	-7	i	42*	-22*
Cc1cccn2c(=O)c3cc(C(=O)NC4CCCC4)c(=N)n(CCc4ccccc4)c3nc12	i	239	7	i	10	-29*
CC1CCN(CCCNC(=O)COc2cc(=O)n(C)c3ccccc23)CC1	i	997	6	i	43*	-33*
COc1ccc(S(=O)(=O)N2c3ccccc3OCC2C(C)(C)C)cc1 (centres undefined)	i	201	9	i	nt	nt
Cn1c(=O)c2c(nc(SCCN3CCCCC3)n2Cc2ccccc2)n(C)c1=O	i	802	-1	i	46*	-59*
COc1ccc(C2c3cc(OC)c(OC)cc3CCN2C(=O)c2cccc([N+](=O)[O-])c2)cc1OC (centres undefined)	i	112	11	i	29*	i
CN1CCN(c2nc3ccccn3c(=O)c2C=C(C#N)C#N)CC1	i	275	1	i	50*	-49*
O=C(Nc1nnc(C2CC2)s1)C1COc2ccccc2O1 (centres undefined)	i	418	-10	i	nt	nt
CCOC(=O)c1cc(-c2ccncc2)nc2c1c(C)nn2-c1ccccn1	i	262	12	7.7*	30*	-20*
CCOC(=O)C[C@H]1c2cc(C(F)(F)F)ccc2S(=O)(=O)N1Cc1ccccc1	i	419	8	i	7	i
CCc1nnc(NC(=O)CSc2nc(C)cs2)s1	i	240	8	i	nt	nt
COc1ccc(CNC(=O)COC(=O)C2CCC(C(C)(C)C)CC2)cc1 (centres undefined)	i	283	26	i	nt	nt
CC(Sc1nc2ncc(Cl)cc2[nH]1)C(=O)NC1(C#N)CCCCC1 (centres undefined)	nt	219	1	nt	nt	nt
FC(F)(F)COc1cc(-c2nnc(SCc3ccccc3)n2Cc2ccco2)cc(OCC(F)(F)F)n1	i	342	-2	9.2*	24*	i
O=C(c1ccc(NS(=O)(=O)c2ccc3[nH]c(=O)[nH]c3c2)cc1)N1CCN(c2ccccc2O)CC1	i	244	6	i	nt	nt
CC(C)[C@H](NC(=O)c1ccccc1Br)C(=O)OCc1nc2ccsc2c(=O)[nH]1	i	348	2	i	nt	nt
Cc1cc(C)c2[nH]c(=O)c(C(c3nnnn3CC3CCCO3)N3CCCC(C)C3)cc2c1 (centres undefined)	i	204	6	7.3*	5	i
Cc1sc2nc(CN3CCCC3)nc(N3CCN(C(=O)c4ccco4)CC3)c2c1C	i	293	-1	7.3*	46*	-39*
Cc1ccc(C)c(N2CCN(C(=O)c3nn(C)c4c3CS(=O)(=O)c3ccccc3-4)CC2)c1	i	128	11	i	nt	nt
COC(=O)N/N=C/c1cc(C)n(-c2ccc(F)cc2)c1C	i	167	-1	i	nt	nt
COc1ccc(C2CC(c3c(O)cc(C)oc3=O)=NCCS2)c(OC)c1 (centres undefined)	i	342	25	7.6*	51*	i
CCOC(=O)c1cnc2ccc(C(=O)OC)cc2c1Nc1ccc(C(=O)O)cc1	i	186	-1	8.9*	63*	-63*
COc1cc(-c2nnc(SCC(=O)/C(C#N)=C(\C)N)o2)cc(OC)c1OC	i	131	-3	i	4	-23*
SMILES	CHT inh	T cell HTS	VLA-4 inh	CHT PAM	CHT act confirm	HEK293 MP dye
O=C1[C@@H]2Cc3c([nH]c4ccccc34)C(c3cccc([N+](=O)[O-])c3)N2C(=O)CN1CCCO (some centres undefined)	i	188	1	i	nt	nt
Cc1ccc(C(CCNC(C)c2cccs2)c2ccco2)cc1 (centres undefined)	i	580	-2	i	12*	i
Cn1c(=O)c(=O)n(C)c2cc(N3CCCCC3)c(NS(=O)(=O)c3ccc([N+](=O)[O-])cc3)cc21	i	351	0	10*	52*	-47*
C=CCOc1ccccc1CNCCc1ccc(S(N)(=O)=O)cc1	i	279	17	i	nt	nt
CC(NCC(=O)Nc1ccccc1C(=O)NC1CC1)c1ccc(F)cc1F (centres undefined)	nt	230	-1	nt	nt	nt
NC(N)=N/N=C/c1ccc2cccc(OCc3ccccc3)c2n1	i	329	6	6.3*	14*	i
C=CCN1C(=O)c2ccc(C(=O)N(CCOC)c3c(N)n(CCCC)c(=O)[nH]c3=O)cc2C1=O	i	221	4	i	nt	nt
COc1ccc(CN2C(=O)c3cccnc3C2=O)cc1S(=O)(=O)NC(C)C	i	68	4	i	nt	nt
c1ccc(C[n+]2cccc3c4ccccc4ccc32)cc1	i	0	-7	6.4*	77*	-75*
CCCCOC(=O)Nc1ccc(S(=O)(=O)Nc2cc(C)nc(C)n2)cc1	i	527	-19	i	nt	nt
c1ccc(-c2nc3cnccn3c2Nc2ccc3c(c2)OCCO3)cc1	i	264	4	i	nt	nt
Cc1oc(-c2ccc(Cl)cc2)nc1CN1CCCC(C(=O)NC2CC2)C1 (centres undefined)	i	i	-1	i	nt	nt
CCCCC[n+]1cccc2c3ccccc3ccc21	i	169	-3	7.5*	47*	-74*
c1ccc(Cn2c[n+](Cc3ccccc3)c3ccccc32)cc1	i	658	-8	i	46*	i
Cc1ccc(N/C(N)=N/c2nc(CSc3nnc(N)s3)cc(=O)[nH]2)cc1	i	84	4	i	5	i
COC(=O)c1ccc(CC(=O)c2ccc(O)cc2O)o1	i	276	15	i	nt	nt
O=C(NC1CCCC1)C1CCN(C(=O)c2ccc(Cl)cc2)CC1	i	262	2	i	nt	nt
CCN(CC)c1cc(C)c2cc(NC(=O)CNC(C)=O)ccc2n1	i	163	0	6.5*	56*	-31*
CO/N=C/C(C#N)=C/c1cc(C(=O)c2ccccc2)cn1C	i	391	-3	i	nt	nt
O=CN1CCN(C(=O)CC(c2ccccc2)c2cc(Br)ccc2O)CC1 (centres undefined)	i	168	11	i	nt	nt
Cn1ccnc1COc1ccc(C=O)cc1	i	262	12	i	nt	nt
Clc1ccc(CN2C3=NCCN3c3ccccc32)cc1Cl	i	210	4	i	23*	i
CC(C)N(Cc1ccccc1)CC(O)COc1ccc(S(=O)(=O)N2CCOCC2)cc1Cl (centres undefined)	i	377	4	i	nt	nt
COc1cc(S(=O)(=O)N2CCCC2)c(C)cc1C	i	206	13	i	nt	nt
N#Cc1c(/N=C/c2ccco2)sc2c1CCC2	i	264	0	i	nt	nt
CCCCn1c(=O)[nH]c(=O)c2c1nc(CN1C(=O)c3ccccc3S1(=O)=O)n2CCC	i	180	-2	i	nt	nt
CCOC(=O)N1CCN(C(=O)CCCCCn2c(=S)[nH]c3ccsc3c2=O)CC1	i	281	15	i	nt	nt
O=C(Nc1ccc(OC(F)F)cc1)c1cc(S(=O)(=O)N2CCOCC2)ccc1F	i	185	0	i	nt	nt
